In ChEMBL document CHEMBL2177084, “Discovery of salermide-related sirtuin inhibitors: binding mode studies and antiproliferative effects in cancer cells including cancer stem cells” (J Med Chem, 2012):
Values belong to the compound of their own block, whether it stands above or below them. Calls of active or inactive are those of the source. The rule behind the calls is not given here.

Legend:
U-937 [1] = experiment: Induction of apoptosis in human U937 cells at 50 uM after 45 hrs by flow cytometry; format: functional, cell-based
In short: (§1)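 Apoptosis was taken as the pre-G1 peak after propidium iodide staining in hypotonic citrate/Triton buffer (30 min, dark) and flow cytometry. Triplicate experiments.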

U-937 [2] = experiment: Induction of apoptosis in human U937 cells at 5 uM after 45 hrs by flow cytometry; format: functional, cell-based; in short: as §1
[3] = molecular target: T1, NAD-dependent protein deacetylase sirtuin-1 (Homo sapiens) (UniProt Q96EB6); experiment: (§2) Inhibition of human N-terminal GST-tagged SIRT1 expressed in Escherichia coli using Arg-His- Lys-Lys(Ac) as substrate after 1 hr by Fluor de Lys fluorescence based assay
T1 sequence (whole entry): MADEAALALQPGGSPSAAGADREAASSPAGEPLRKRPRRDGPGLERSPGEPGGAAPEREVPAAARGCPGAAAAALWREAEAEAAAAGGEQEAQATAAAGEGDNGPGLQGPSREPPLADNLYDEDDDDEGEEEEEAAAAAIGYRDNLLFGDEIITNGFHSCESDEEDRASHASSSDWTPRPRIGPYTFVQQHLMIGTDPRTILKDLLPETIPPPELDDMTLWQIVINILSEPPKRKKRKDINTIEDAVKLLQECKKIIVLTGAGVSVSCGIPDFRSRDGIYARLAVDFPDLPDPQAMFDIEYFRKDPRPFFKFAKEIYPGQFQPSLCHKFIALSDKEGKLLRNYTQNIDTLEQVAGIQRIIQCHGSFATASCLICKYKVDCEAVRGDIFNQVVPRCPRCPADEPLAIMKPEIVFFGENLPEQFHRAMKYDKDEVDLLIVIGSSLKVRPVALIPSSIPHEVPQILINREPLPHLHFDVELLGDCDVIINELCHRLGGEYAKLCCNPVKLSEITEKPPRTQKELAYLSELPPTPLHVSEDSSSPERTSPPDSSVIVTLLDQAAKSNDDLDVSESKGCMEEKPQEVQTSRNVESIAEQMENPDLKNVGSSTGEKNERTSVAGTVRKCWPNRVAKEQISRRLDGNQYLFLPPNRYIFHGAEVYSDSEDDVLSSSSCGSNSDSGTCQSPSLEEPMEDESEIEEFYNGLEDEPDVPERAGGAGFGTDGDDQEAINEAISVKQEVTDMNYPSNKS
In short: (§3)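 Recombinant full-length human sirtuin expressed in E. coli was incubated 1 h at 37 °C with p53-derived AMC-conjugated acetyl-peptide (SIRT1: Arg-His-Lys-Lys(Ac); SIRT2: Gln-Pro-Lys-Lys(Ac); […]) and NAD+ ([…]). The reaction was stopped and developed with developer containing 2 mM nicotinamide, and fluorescence read at ex 360/em 460 nm. Compound fluorescence was subtracted using an enzyme-free counter assay. Triplicate.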

MOLT-4 [4] = experiment: Antiproliferative activity against human MOLT4 cells at 100 uM by MTT assay; format: functional, cell-based; conditions: TDE = time-dependent effect
In short: (§4)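 Cells exposed to compound for 24, 48 and 72 h; growth inhibition read by MTT and expressed as percentage antiproliferative activity.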

MOLT-4 [5] = experiment: Antiproliferative activity against human MOLT4 cells at 100 uM after 24 to 72 hrs by MTT assay; format: functional, cell-based; in short: as §4
MOLT-4 [6] = experiment: Antiproliferative activity against human MOLT4 cells at 25 uM after 24 to 72 hrs by MTT assay; format: functional, cell-based; in short: as §4
U-937 [7] = experiment: Induction of apoptosis in human U937 cells after 45 hrs by flow cytometry; format: functional; design: concentration or dose not given beside the values; conditions: in the assay text read “after 40 hrs” for “after 45 hrs”; in short: as §1
U-937 [8] = experiment: Cell cycle arrest in human U937 cells assessed as accumulation at G1 phase at 25 uM after 40 hrs by flow cytometry; format: functional, cell-based
[9] = Cytotoxicity against human 30P cells after 72 hrs by celltiter-glo luminescent assay; format: functional
In short: (§5)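 Patient-derived CSC spheroids were dissociated, plated at 2000–3000 viable cells, and held 24 h at 37 °C in 5% CO2. They were then treated 72 h with eight 1:3 serial dilutions (0.023–50 μM), with 0.1% DMSO as control, in triplicate. Viability was read by CellTiter-Glo luminescence relative to DMSO, and CC50 was obtained by 4-parameter logistic fit (mean of three experiments).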

[10] = Cytotoxicity against human CRC 1.1 cells after 72 hrs by celltiter-glo luminescent assay; format: functional; in short: as §5
[11] = molecular target: T2, NAD-dependent protein deacetylase sirtuin-1 (Homo sapiens, UniProt Q96EB6); experiment: as §2; in short: as §3
T2 sequence (Q96EB6 whole entry): T1 sequence (whole entry)

U-937 [12] = experiment: Cell cycle arrest in human U937 cells assessed as accumulation at S phase at 25 uM after 40 hrs by flow cytometry; format: functional, cell-based
[13] = Cytotoxicity against human 30PT cells after 72 hrs by celltiter-glo luminescent assay; format: functional; in short: as §5
[14] = Cytotoxicity against human CRO cells after 72 hrs by celltiter-glo luminescent assay; format: functional; in short: as §5
MDA-MB-231 [15] = experiment: Antiproliferative activity against human MDA-MB-231 cells at 50 uM after 24 to 72 hrs by MTT assay; format: functional, cell-based; in short: as §4
RKO [16] = experiment: Antiproliferative activity against human RKO cells at 50 uM after 24 to 72 hrs by MTT assay; format: functional, cell-based; in short: as §4
MOLT-4 [17] = experiment: Antiproliferative activity against human MOLT4 cells at 50 uM after 24 to 72 hrs by MTT assay; format: functional, cell-based; in short: as §4
RKO [18] = experiment: Antiproliferative activity against human RKO cells at 25 uM after 24 to 72 hrs by MTT assay; format: functional, cell-based; in short: as §4
MDA-MB-231 [19] = experiment: Antiproliferative activity against human MDA-MB-231 cells at 25 uM after 24 to 72 hrs by MTT assay; format: functional, cell-based; in short: as §4

- inhibition [3]: Active
SMILES: CC(NC(=O)c1ccc(/N=C/c2c(O)ccc3ccccc23)cc1)c1ccccc1 (stereo unspecified)
- Activity (U-937 [1]): Active
- Activity (U-937 [2]): inactive
- Activity (MOLT-4 [4]): tde
- Activity (MOLT-4 [5]): Active
- Activity (MOLT-4 [6]): Active
- Activity (U-937 [7]): 47%
- Activity (U-937 [8]): Active

- inhibition [3]: Active
SMILES: CC(CS(=O)(=O)c1ccc(/N=C/c2c(O)ccc3ccccc23)cc1)c1ccccc1 (stereo unspecified)
- Activity (U-937 [1]): Active
- Activity (U-937 [2]): inactive
- CC50 [9]: 30.2 µM
- CC50 [10]: 34 µM
- Activity (MOLT-4 [5]): Active
- Activity (U-937 [8]): Active

- inhibition [3]: Active
SMILES: CC(NS(=O)(=O)c1ccccc1/N=C/c1c(O)ccc2ccccc12)c1ccccc1 (stereo unspecified)
- Activity (U-937 [1]): Active
- Activity (U-937 [2]): inactive
- Activity (MOLT-4 [5]): Active

- inhibition [3]: Active
SMILES: CC(NC(=O)c1ccccc1/N=C/c1c(O)ccc2ccccc12)c1ccccc1 (stereo unspecified) [SIRTINOL]
- Activity (U-937 [1]): Active
- Activity (U-937 [2]): inactive
- Activity (U-937 [7]): 47%

SMILES: CC(CSc1ccc(/N=C/c2c(O)ccc3ccccc23)cc1)c1ccccc1 (stereo unspecified)
- Activity (U-937 [1]): Active
- Activity (U-937 [2]): inactive
- Activity (MOLT-4 [5]): Active
- Activity (U-937 [7]): 90%

SMILES: CC(NS(=O)(=O)c1ccc(/N=C/c2c(O)ccc3ccccc23)cc1)c1ccccc1 (stereo unspecified)
- Activity (U-937 [1]): Active
- Activity (U-937 [2]): inactive
- Activity (MOLT-4 [5]): Active

- inhibition [3]: Active
SMILES: CC(NC(=O)c1cccc(/N=C/c2c(O)ccc3ccccc23)c1)c1ccccc1 (stereo unspecified)
- Activity (U-937 [1]): Active
- Activity (U-937 [2]): inactive
- Activity (U-937 [7]): 47%
- Activity (U-937 [8]): Active

- IC50 [11]: 40.9 µM
SMILES: CC(C(=O)Nc1ccc(/N=C/c2c(O)ccc3ccccc23)cc1)c1ccccc1 (stereo unspecified)
- Activity (U-937 [1]): Active
- Activity (U-937 [2]): inactive
- Activity (MOLT-4 [4]): tde
- Activity (MOLT-4 [5]): Active
- Activity (U-937 [7]): 70%
- Activity (U-937 [8]): Active

SMILES: CC(NS(=O)(=O)c1cccc(/N=C/c2c(O)ccc3ccccc23)c1)c1ccccc1 (stereo unspecified)
- Activity (U-937 [12]): Active
- Activity (U-937 [1]): Active
- Activity (U-937 [2]): inactive

SMILES: CC(C(=O)Nc1cccc(/N=C/c2c(O)ccc3ccccc23)c1)c1ccccc1 (stereo unspecified) [SALERMIDE]
- Activity (U-937 [1]): Active
- Activity (U-937 [2]): inactive
- CC50 [13]: 36.5 µM
- CC50 [9]: 41 µM
- CC50 [10]: 9.7 µM
- CC50 [14]: 6.7 µM
- Activity (MOLT-4 [4]): tde
- Activity (MOLT-4 [5]): Active
- Activity (MDA-MB-231 [15]): Active
- Activity (RKO [16]): Active
- Activity (MOLT-4 [17]): Active
- Activity (RKO [18]): Active
- Activity (MDA-MB-231 [19]): Active
- Activity (MOLT-4 [6]): Active
- Activity (U-937 [7]): 70%
- Activity (U-937 [8]): Active
